Experimental data taken from ChEMBL document CHEMBL3120115, “Synthesis and biological evaluation of 2-oxonicotinonitriles and 2-oxonicotinonitrile based nucleoside analogues” (Eur J Med Chem, 2014).

Tests used:
[1] = Selectivity index, ratio of CC50 for cytotoxicity to EC50 for Influenza A virus H1N1; format: toxicity; settings: read-out: Ratio CC50/EC50
Method in brief: (§1)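 CC50 is the concentration at which 50% of cells die, and EC50 is the concentration inhibiting 50% of viral infection. SI is calculated as the CC50/EC50 ratio.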

[2] = Selectivity index, ratio of CC50 for cytotoxicity to EC50 for Influenza A virus H3N2; format: toxicity; settings: read-out: Ratio CC50/EC50; method in brief: as §1
[3] = Selectivity index, ratio of CC50 for cytotoxicity to EC50 for HSV2; format: toxicity; settings: read-out: Ratio CC50/EC50; method in brief: as §1
[4] = Selectivity index, ratio of CC50 for cytotoxicity to EC50 for HSV1; format: toxicity; settings: read-out: Ratio CC50/EC50; method in brief: as §1
[5] = tested on: Influenza A virus; assay: Antiviral activity against Influenza A virus H5N1 by cytopathy assay; format: functional, organism-based
[6] = tested on: Influenza A virus; assay: Antiviral activity against Influenza A virus H1N1 by cytopathy assay; format: functional, organism-based
[7] = tested on: Influenza B virus; assay: Antiviral activity against Influenza B virus by cytopathy assay; format: functional, organism-based
[8] = tested on: Influenza A virus; assay: Antiviral activity against Influenza A virus H3N2 by cytopathy assay; format: functional, organism-based
[9] = tested on: West Nile virus; assay: Antiviral activity against West Nile virus by visual/neutral red test; format: functional, organism-based
[10] = tested on: SARS-CoV; assay: Antiviral activity against SARS coronavirus by visual/neutral red test; format: functional, organism-based; settings: Severe acute respiratory syndrome-related coronavirus
[11] = tested on: Human alphaherpesvirus 1; assay: Antiviral activity against HSV1 assessed as inhibition of viral infection; format: functional, organism-based
[12] = tested on: Human alphaherpesvirus 2; assay: Antiviral activity against HSV2 assessed as inhibition of viral infection; format: functional, organism-based
[13] = tested on: Hepatitis C virus; assay: Antiviral activity against Hepatitis C virus assessed as inhibition of viral infection by RNA replicon assay; format: functional, organism-based, Hepacivirus hominis
[14] = tested on: Hepatitis B virus; assay: Antiviral activity against Hepatitis B virus assessed as inhibition of viral infection by DNA virion assay; format: functional, organism-based
[15] = Selectivity index, ratio of CC50 for cytotoxicity to EC50 for Influenza A virus H5N1; format: toxicity; settings: read-out: Ratio CC50/EC50; method in brief: as §1
[16] = Selectivity index, ratio of CC50 for cytotoxicity to EC50 for Influenza B virus; format: toxicity; settings: read-out: Ratio CC50/EC50; method in brief: as §1
[17] = tested on: Aspergillus viridinutans; assay: Antimicrobial activity against Aspergillus viridinutans at 250 ug/disc after 5 to 7 days by well diffusion method; format: functional; settings: read-out: DIZ
Method in brief: (§2)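 Well diffusion assay. Bacteria were grown on nutrient agar and fungi on Czapek's-Dox agar; spores were inoculated into sterilized medium, dispersed and poured into plates. Compounds were dissolved in DMF at 250 mg/mL and loaded into 1 cm wells. Plates stood 24 h refrigerated for diffusion, then were incubated at 35 °C for 48 h (bacteria) or 28 °C for 5-7 days (fungi). Inhibition zone diameter was read in mm. DMF-only wells served as negative control.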

[18] = tested on: Escherichia coli; assay: Antimicrobial activity against Escherichia coli at 250 ug/disc after 48 hrs by well diffusion method; format: functional; settings: read-out: DIZ; method in brief: as §2
[19] = tested on: Bacillus subtilis; assay: Antimicrobial activity against Bacillus subtilis at 250 ug/disc after 48 hrs by well diffusion method; format: functional; settings: read-out: DIZ; method in brief: as §2
[20] = tested on: Aspergillus niger; assay: Antimicrobial activity against Aspergillus niger at 250 ug/disc after 5 to 7 days by well diffusion method; format: functional; settings: read-out: DIZ; method in brief: as §2

Compound: N#Cc1c(-c2cccs2)cc(-c2cccs2)nc1O
- selectivity ratio [1]: > 3.1
- selectivity ratio [2]: > 4.2
- selectivity ratio [3]: < 4.8
- selectivity ratio [4]: < 4.7
- EC50 [5]: > 100 µM
- EC50 [6]: 32 µM
- EC50 [7]: > 100 µM
- EC50 [8]: 16 µM
- EC50 [9]: > 4.6 µM
- EC50 [10]: > 100 µM
- EC50 [11]: > 12 µM
- EC50 [12]: > 12 µM
- EC50 [13]: > 100 µM
- EC50 [14]: > 100 µM

Compound: CC(=O)OC[C@H]1O[C@@H](n2c(-c3cccs3)cc(-c3ccc(C(C)C)cc3)c(C#N)c2=O)[C@H](OC(C)=O)[C@@H](OC(C)=O)[C@@H]1OC(C)=O
- selectivity ratio [15]: 1
- selectivity ratio [2]: > 3
- selectivity ratio [16]: > 2.2
- selectivity ratio [3]: > 4.9
- selectivity ratio [4]: > 4.4
- EC50 [5]: 32 µM
- EC50 [7]: 40 µM
- EC50 [8]: 33 µM
- EC50 [9]: > 4.7 µM
- EC50 [10]: > 100 µM
- EC50 [11]: 67.2 µM
- EC50 [12]: 60.3 µM
- EC50 [13]: > 100 µM
- EC50 [14]: > 100 µM
- zone of inhibition at 250 µg/disc [17]: 7 mm
- zone of inhibition at 250 µg/disc [18]: 0 mm
- zone of inhibition at 250 µg/disc [19]: 1 mm

Compound: CC(=O)OC[C@H]1O[C@@H](n2c(-c3cccs3)cc(-c3cccs3)c(C#N)c2=O)[C@H](OC(C)=O)[C@@H](OC(C)=O)[C@@H]1OC(C)=O
- selectivity ratio [2]: > 2.5
- selectivity ratio [16]: 1
- selectivity ratio [3]: < 4
- selectivity ratio [4]: < 4
- EC50 [5]: > 100 µM
- EC50 [7]: 32 µM
- EC50 [8]: 40 µM
- EC50 [9]: > 3 µM
- EC50 [10]: > 32 µM
- EC50 [11]: > 60 µM
- EC50 [12]: > 60 µM
- EC50 [13]: > 100 µM
- EC50 [14]: > 100 µM
- zone of inhibition at 250 µg/disc [17]: 6 mm
- zone of inhibition at 250 µg/disc [20]: 8 mm
- zone of inhibition at 250 µg/disc [18]: 0 mm
- zone of inhibition at 250 µg/disc [19]: 2 mm

Compound: CC(C)c1ccc(-c2cc(-c3cccs3)n([C@@H]3O[C@H](CO)[C@@H](O)[C@H](O)[C@H]3O)c(=O)c2C#N)cc1
- zone of inhibition at 250 µg/disc [17]: 8 mm
- zone of inhibition at 250 µg/disc [20]: 7 mm
- zone of inhibition at 250 µg/disc [18]: 0 mm
- zone of inhibition at 250 µg/disc [19]: 10 mm

Compound: N#Cc1c(-c2cccs2)cc(-c2cccs2)n([C@@H]2O[C@H](CO)[C@@H](O)[C@H](O)[C@H]2O)c1=O
- zone of inhibition at 250 µg/disc [17]: 6 mm
- zone of inhibition at 250 µg/disc [19]: 2 mm

Compound: CC(=O)OC[C@H]1O[C@@H](n2c(-c3ccccn3)cc(-c3ccc(Cl)cc3)c(C#N)c2=O)[C@H](OC(C)=O)[C@@H](OC(C)=O)[C@H]1OC(C)=O
- zone of inhibition at 250 µg/disc [17]: 5 mm
- zone of inhibition at 250 µg/disc [20]: 7 mm
- zone of inhibition at 250 µg/disc [18]: 0 mm

Compound: CC(=O)OC[C@H]1O[C@@H](n2c(-c3cccs3)cc(-c3ccc(C(C)C)cc3)c(C#N)c2=O)[C@H](OC(C)=O)[C@@H](OC(C)=O)[C@H]1OC(C)=O
- zone of inhibition at 250 µg/disc [17]: 6 mm
- zone of inhibition at 250 µg/disc [20]: 9 mm

Compound: N#Cc1c(-c2ccc(Cl)cc2)cc(-c2ccccn2)n([C@@H]2O[C@H](CO)[C@H](O)[C@H](O)[C@H]2O)c1=O
- zone of inhibition at 250 µg/disc [17]: 7 mm
- zone of inhibition at 250 µg/disc [18]: 0 mm
- zone of inhibition at 250 µg/disc [19]: 2 mm

Compound: CC(C)c1ccc(-c2cc(-c3cccs3)n([C@@H]3O[C@H](CO)[C@H](O)[C@H](O)[C@H]3O)c(=O)c2C#N)cc1
- zone of inhibition at 250 µg/disc [17]: 6 mm
- zone of inhibition at 250 µg/disc [18]: 5 mm
- zone of inhibition at 250 µg/disc [19]: 3 mm

Compound: N#Cc1c(-c2cccs2)cc(-c2cccs2)n([C@@H]2O[C@H](CO)[C@H](O)[C@H](O)[C@H]2O)c1=O
- zone of inhibition at 250 µg/disc [17]: 8 mm
- zone of inhibition at 250 µg/disc [18]: 0 mm
- zone of inhibition at 250 µg/disc [19]: 4 mm

Compound: CC(=O)OCCCCOc1nc(-c2ccccn2)cc(-c2ccc(Cl)cc2)c1C#N
- zone of inhibition at 250 µg/disc [17]: 7 mm
- zone of inhibition at 250 µg/disc [20]: 9 mm
- zone of inhibition at 250 µg/disc [18]: 0 mm
- zone of inhibition at 250 µg/disc [19]: 3 mm

Compound: N#Cc1c(-c2ccc(Cl)cc2)cc(-c2ccccn2)nc1OCCCCO
- zone of inhibition at 250 µg/disc [17]: 5 mm
- zone of inhibition at 250 µg/disc [20]: 7 mm
- zone of inhibition at 250 µg/disc [18]: 0 mm
- zone of inhibition at 250 µg/disc [19]: 2 mm

Compound: CC(=O)OCCOCn1c(-c2cccs2)cc(-c2cccs2)c(C#N)c1=O
- zone of inhibition at 250 µg/disc [17]: 7 mm
- zone of inhibition at 250 µg/disc [20]: 8 mm
- zone of inhibition at 250 µg/disc [18]: 0 mm
- zone of inhibition at 250 µg/disc [19]: 10 mm
